Results published in PMC11364137 (Materials Today Bio, 2024).

Columns and labels:
[1] = system: S. aureus bacterial strain ATCC25923; test: In vivo hernia mesh infection model; set-up: species or system New Zealand white rabbits; conditions: rabbit, 14 days after surgery
In short: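 Rabbit mesh-implant infection model; anaesthesia im 15 min pre-surgery with ketamine (70 mg kg), diazepam and chlorpromazine (1.5 mg kg⁻¹ each). S. aureus ATCC25923 was grown on LB agar 24 h, 37 °C, then overnight in LB and diluted in 0.9 % saline to a target 10^6 CFU.mL⁻¹. At 14 days animals were xylazine-sedated (im), CO₂-euthanised; implant fragments examined by light microscopy and SEM.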

S. aureus = test: Resistance acquisition assay; assay type: cell-based, Staphylococcus aureus; conditions: second assay, concentration kept constant (half of the initial MIC), 30 days

## [H]/N=C(\N/C(=N/[H])NCCCCCCNC(=N)NC(=N)Nc1ccc(Cl)cc1)Nc1ccc(Cl)cc1 [CHX, Chlorhexidine]
[1]
  inflammatory reaction (histology): moderate inflammatory reaction
  macroscopic observations at necropsy compared with uncoated mesh: less purulent material, weak hypervascularization, and better tissue integration
[1]; n = 7 per group
  skin fistula, necrosis, or edema at necropsy: no animal developed skin fistula, necrosis, or edema
[1]; qualitative
  bacteria presence in tissue (histology, S. aureus immunolabeling): not recorded or noticeably reduced

## CN(C)[C@@H]1C(O)=C(C(N)=O)C(=O)[C@@]2(O)C(O)=C3C(=O)c4c(O)cccc4[C@@](C)(O)[C@H]3C[C@@H]12 [tetracycline]
S. aureus
  increase of relative MIC: around 3 times

## Poly(L-arginine) [PAR30]
S. aureus
  increase of relative MIC: strongly stable
